# Article PMC2151622 (The Journal of General Physiology, 2007)
# Residue numbers refer to the chain shown, from its start. Read-outs that look alike come from different tables or passages of the source.
# How the values were obtained:
# Type in all cases: cell-based, rabbit
# D444E-EAAC1 = biological target: T1, D444E-EAAC1 (Oryctolagus cuniculus, UniProt P31597, D444E); test: Blockade of sodium-dependent transient currents
# T1 sequence (P31597 1-524 D444E): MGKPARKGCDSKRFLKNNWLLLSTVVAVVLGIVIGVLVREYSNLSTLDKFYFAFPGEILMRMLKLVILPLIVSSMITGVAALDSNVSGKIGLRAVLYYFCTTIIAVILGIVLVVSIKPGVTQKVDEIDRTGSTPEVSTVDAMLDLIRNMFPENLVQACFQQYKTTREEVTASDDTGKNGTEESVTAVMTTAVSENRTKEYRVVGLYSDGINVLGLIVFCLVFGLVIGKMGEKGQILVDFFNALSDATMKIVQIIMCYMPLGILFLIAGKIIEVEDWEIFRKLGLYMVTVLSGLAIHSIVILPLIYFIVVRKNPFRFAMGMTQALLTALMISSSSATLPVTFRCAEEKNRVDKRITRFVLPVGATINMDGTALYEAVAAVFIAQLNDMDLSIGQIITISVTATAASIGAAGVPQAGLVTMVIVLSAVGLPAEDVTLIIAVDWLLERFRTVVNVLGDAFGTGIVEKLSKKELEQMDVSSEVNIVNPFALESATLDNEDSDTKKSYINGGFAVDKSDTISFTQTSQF
# Procedure, shortened: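 Oocytes expressing the mutant were voltage clamped in ND96 (pH 7.5, HEPES) and stepped from −25 mV. Transients are buffer current minus buffer-plus-compound current. Charge is the sum of current–time integrals at −100 and +80 mV, normalised to 1 mM L-aspartate or 15 mM succinate, and fitted to a generalized Hill equation. Decay constants come from a first-order exponential fit; mean ± SEM of 3–10 oocytes.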
# WT-EAAC1 = biological target: T2, WT-EAAC1 (Oryctolagus cuniculus, UniProt P31597); details: NaSCN-based buffer
# T2 sequence (P31597 1-524): T1 sequence (P31597 1-524 D444E) with E444D
# Procedure, shortened: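 Two-electrode voltage clamp of oocytes in buffer with all NaCl replaced by NaSCN, grounded through a 2% agarose/2 M KCl bridge. Compounds were 2 mM; TBOA (10 μM) was added to a stopped bath. Steps from −25 mV to −100…+40 mV. Net steady-state current (with minus without) was normalised to the L-aspartate current at +40 mV; mean ± SEM of 3 oocytes (L-aspartate n = 6).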
# D444S-EAAC1 = biological target: T3, D444S-EAAC1 (Oryctolagus cuniculus, UniProt P31597, D444S); test: Blockade of sodium-dependent transient currents; details: for Decay time of transient currents blocked: at −100 mV
# T3 sequence (P31597 1-524 D444S): T1 sequence (P31597 1-524 D444E) with E444S
# Procedure, shortened: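 Oocytes expressing the mutant were clamped in sodium ND96 and given 250-ms pulses from −25 mV to −100…+40 mV, with and without compound; TBOA was added to a stopped bath. Isolated transients (without minus with compound) were integrated at −100 and +40 mV and summed. Charge was normalised to 10 mM of each compound and Hill-fitted; 4–6 oocytes. Decay came from an exponential fit; 3–10 oocytes.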
# D444C-EAAC1 = biological target: T4, D444C-EAAC1 (Oryctolagus cuniculus, UniProt P31597, D444C); test: Blockade of sodium-dependent transient currents; details: for Decay time of transient currents blocked: at −100 mV
# T4 sequence (P31597 1-524 D444C): T1 sequence (P31597 1-524 D444E) with E444C
# Procedure, shortened: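 Steps from −25 mV to −100…+40 mV. Transients taken as current without minus current with compound. Charge is the sum of integrals at −100 and +40 mV, normalised to 10 mM of the same compound. IC50 from a generalized Hill fit; decay from a first-order exponential; 3–10 oocytes.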
# T448A mutant EAAC1 = biological target: T5, T448A mutant EAAC1 (Oryctolagus cuniculus, UniProt P31597, T448A); test: Uptake of D-[3H]-aspartate in Xenopus laevis oocytes expressing T448A; details: 20 min in ND96
# T5 sequence (P31597 1-524 T448A): T1 sequence (P31597 1-524 D444E) with E444D, T448A
# D444C mutant EAAC1 = biological target: T6, D444C mutant EAAC1 (Oryctolagus cuniculus, UniProt P31597, D444C); details: 10 min
# T6 sequence (P31597 1-524 D444C): T1 sequence (P31597 1-524 D444E) with E444C
# D444N mutant EAAC1 = biological target: T7, D444N mutant EAAC1 (Oryctolagus cuniculus, UniProt P31597, D444N); test: Blockade of transient currents
# T7 sequence (P31597 1-524 D444N): T1 sequence (P31597 1-524 D444E) with E444N
compound,measurement,setting,value
"N[C@H](C(=O)O)[C@H](OCc1ccccc1)C(=O)O (racemic) [TBOA, DL-threo-β-benzyloxyaspartate]",Decay time of transient currents blocked,"D444E-EAAC1; 10 μM D,L-TBOA, at +80 mV",5.6 ± 1.2 ms
same,IC50,"D444E-EAAC1; read-out: IC50 for substrates/blockers of charge movements, Xenopus oocytes, mean ± SEM",1.8 ± 0.4 µM
same,Effect on the anion conductance,"WT-EAAC1; 10 μM D,L-TBOA",decreased
same,Decay time of transient currents blocked,"D444S-EAAC1; D444S, 160 μM D,L-TBOA",6 ± 0.6 ms
same,IC50,"D444S-EAAC1; read-out: IC50 for substrates/blockers of charge movements, D444S, Xenopus oocytes, mean ± SEM",0.031 ± 0.008 mM
same,Decay time of transient currents blocked,"D444C-EAAC1; D444C, 10 μM D,L-TBOA",4.8 ± 0.3 ms
same,IC50,"D444C-EAAC1; read-out: IC50 for substrates/blockers of charge movements, D444C, Xenopus oocytes, mean ± SEM",1.9 ± 0.2 µM
"N[C@H](CC(=O)O)C(=O)O [D-Aspartate, D-aspartate]",IC50,D444S-EAAC1,1.37 ± 0.36 mM
same,Decay time of transient currents blocked,"D444S-EAAC1; D444S, 10 mM compound",12.8 ± 0.6 ms
same,IC50,D444C-EAAC1,8 ± 1 µM
same,Decay time of transient currents blocked,"D444C-EAAC1; D444C, 10 mM compound",18.4 ± 1 ms
"[3H]C(C(=O)O)C([3H])(N)C(=O)O [D-[^3H]-aspartate, D-[2,3-^3H]-aspartic acid]",Uptake of D-[3H]-aspartate relative to WT,T448A mutant EAAC1,~20%
same,D-[3H]-aspartate uptake relative to WT-EAAC1,D444C mutant EAAC1,~5%
NCCCC(=O)O [GABA],Effect on the anion conductance,WT-EAAC1; 2 mM,not seen
same,Inhibition of the transient currents,"D444S-EAAC1; D444S, 5 mM, sodium 96 mM",unable to inhibit
"O=C(O)CCCC(=O)O [Glutarate, glutarate]",Inhibition of transient currents of similar size as succinate,"D444S-EAAC1; D444S, 2 mM, unpublished data",capable of inhibiting
same,IC50,D444C-EAAC1,260 ± 40 µM
"N[C@@H](CCC(=O)O)C(=O)O [L-Glutamate, L-glutamate]",IC50,"D444E-EAAC1; IC50 for substrates/blockers of charge movements, Xenopus oocytes, mean ± SEM",24.4 ± 2.2 µM
same,IC50,D444S-EAAC1,1.22 ± 0.16 mM
same,Decay time of transient currents blocked,"D444S-EAAC1; D444S, 10 mM compound",11.0 ± 1.2 ms
same,IC50,D444N mutant EAAC1,718 ± 217 µM
same,IC50,D444C-EAAC1,29 ± 3 µM
same,Decay time of transient currents blocked,"D444C-EAAC1; D444C, 10 mM compound",17.7 ± 1 ms
